Test results: ChEMBL document CHEMBL1153437, “Inhibition of monoamine oxidase B by N-methyl-2-phenylmaleimides” (Bioorg Med Chem, 2009)
Calls of active or inactive are those of the source. The calls are words filed in the database; no cut-off is given here.

How the values were obtained:
[1] = Stability in pH 7.4 sodium phosphate buffer assessed as hydrolysis at 100 uM after 30 mins; type: physicochemical; settings: read-out: Activity
How it was run: (§1)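 Compound (100 µM, or 10 µM where stated) in 100 mM sodium phosphate buffer, pH 6.4–8.0, with 4% DMSO, held at 37 °C in quartz cuvettes. UV–vis spectra (230–500 nm) recorded at intervals. Remaining compound was calculated from the loss of absorbance at its longest-wavelength maximum (337–354 nm) using its molar absorptivity; hydrolysis is expressed as percent.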

[2] = Inhibition of MAO-B in baboon liver microsome assessed as MMDP+ formation; type: microsomes, Papio hamadryas
How it was run: (§2)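 Baboon liver mitochondrial fraction (0.15 mg protein/mL) as MAO-B source; substrate MMTP 30–120 µM with varied inhibitor concentrations, 4% DMSO cosolvent. Incubation at 37 °C for 10 min, stopped with perchloric acid, centrifuged; MMDP⁺ read at 420 nm (ε 25,000 M⁻¹). Ki from the x-intercept of a replot of Lineweaver–Burk slopes versus inhibitor concentration; single determination, replot R² ≥0.99.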

Papio hamadryas [3] = species on record: Papio hamadryas; experiment: Inhibition of MAO-B in baboon liver microsome assessed as MMDP+ formation at 13 uM after 60 mins relative to control; values are per cent of control
Papio hamadryas [4] = species on record: Papio hamadryas; experiment: Inhibition of MAO-B in baboon liver microsome assessed as MMDP+ formation at 13 uM after 240 mins relative to control; values are per cent of control
Papio hamadryas [5] = species on record: Papio hamadryas; experiment: Inhibition of MAO-B in baboon liver microsome assessed as MMDP+ formation at 13 uM after 180 mins relative to control; values are per cent of control
Papio hamadryas [6] = species on record: Papio hamadryas; experiment: Inhibition of MAO-B in baboon liver microsome assessed as MMDP+ formation at 13 uM after 30 mins relative to control; values are per cent of control
Papio hamadryas [7] = species on record: Papio hamadryas; experiment: Inhibition of MAO-B in baboon liver microsome assessed as MMDP+ formation at 13 uM after 120 mins relative to control; values are per cent of control
Papio hamadryas [8] = species on record: Papio hamadryas; experiment: Competitive inhibition of MAO-B in baboon liver microsome by Lineweaver-Burke plot; type: microsomes; how it was run: as §2
[9] = Stability in pH 8 sodium phosphate buffer assessed as hydrolysis at 100 uM at 360 mins; type: physicochemical; settings: read-out: Activity; how it was run: as §1
[10] = Stability in pH 6.4 to 8 phosphate buffer at 100 uM up to 360 mins; type: physicochemical; settings: pH 6.4, 6 h; how it was run: as §1
[11] = Stability in pH 7.4 sodium phosphate buffer assessed as hydrolysis at 10 uM after 30 mins; type: physicochemical; settings: read-out: Activity; how it was run: as §1
[12] = Stability in pH 7 sodium phosphate buffer assessed as hydrolysis at 100 uM at 360 mins; type: physicochemical; settings: read-out: Activity; how it was run: as §1
[13] = Stability in pH 7.4 sodium phosphate buffer assessed as hydrolysis at 100 uM at 360 mins; type: physicochemical; settings: read-out: Activity; how it was run: as §1
Papio hamadryas [14] = species on record: Papio hamadryas; experiment: Inhibition of MAO-B in baboon liver microsome assessed as MMDP+ formation at 14 uM up to 60 mins; type: microsomes
How it was run: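 Baboon liver mitochondria (0.3 mg protein/mL) preincubated with inhibitor (14 µM) in 100 mM sodium phosphate pH 7.4 at 37 °C for 0, 15, 30 or 60 min. Then diluted to 0.15 mg protein/mL (inhibitor 7 µM final) with MMTP 90 µM and incubated 15 min at 37 °C. Perchloric acid stop, MMDP⁺ read at 420 nm; triplicate, mean ± SEM.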

[15] = Stability in pH 6.4 to 8 phosphate buffer at 100 uM; type: physicochemical; settings: pH 6.4, 100 µM; how it was run: as §1
[16] = molecular target: T1, Amine oxidase [flavin-containing] B (Homo sapiens, UniProt P27338); experiment: Inactivation of human […] assessed as half time at 0.8 mM; settings: 800 µM
T1 sequence (P27338 whole entry): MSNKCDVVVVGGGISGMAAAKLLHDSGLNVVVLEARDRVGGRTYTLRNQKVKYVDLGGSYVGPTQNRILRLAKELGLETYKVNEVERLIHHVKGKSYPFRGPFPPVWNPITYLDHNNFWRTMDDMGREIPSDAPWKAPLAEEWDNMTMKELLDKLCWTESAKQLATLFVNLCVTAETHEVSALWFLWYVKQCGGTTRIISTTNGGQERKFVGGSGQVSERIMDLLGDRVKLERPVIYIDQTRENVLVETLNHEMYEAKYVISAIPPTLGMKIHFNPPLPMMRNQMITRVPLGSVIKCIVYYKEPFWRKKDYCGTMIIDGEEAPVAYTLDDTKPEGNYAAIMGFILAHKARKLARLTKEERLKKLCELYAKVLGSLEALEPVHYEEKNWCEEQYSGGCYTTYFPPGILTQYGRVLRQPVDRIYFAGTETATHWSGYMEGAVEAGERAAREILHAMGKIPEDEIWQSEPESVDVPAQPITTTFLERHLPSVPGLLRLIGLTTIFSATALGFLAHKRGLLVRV

degraded at 0.5 h, 100 µM [1] | Ki [2] | Structure (SMILES) | other results
40% | 8.6 µM | Cc1cccc(C2=CC(=O)N(C)C2=O)c1 | 
40% | 6.66 µM | CN1C(=O)C=C(c2cccc(Cl)c2)C1=O | residual activity (Papio hamadryas [3]): 66%; residual activity (Papio hamadryas [4]): 84%; residual activity (Papio hamadryas [5]): 80%; residual activity (Papio hamadryas [6]): 52%; residual activity (Papio hamadryas [7]): 68%; Activity (Papio hamadryas [8]): Active
2.8% | 3.49 µM | CN1C(=O)C=C(c2ccccc2)C1=O | degraded at 6 h, 100 µM [9]: 73.8%; Activity [10]: Stable; degraded at 0.5 h, 10 µM [11]: 1%; degraded at 6 h, 100 µM [12]: 13%; degraded at 6 h, 100 µM [13]: 31.4%; Activity (Papio hamadryas [14]): inactive; Activity [15]: Stable
40% | 5.73 µM | CN1C(=O)C=C(c2cccc(F)c2)C1=O | 
40% | 6.99 µM | CN1C(=O)C=C(c2cccc(Br)c2)C1=O | 
 |  | CCN1C(=O)C=CC1=O [N-ETHYLMALEIMIDE] | Time [16]: 8 h
40% | 11 µM | CN1C(=O)C=C(c2cccc(C(F)(F)F)c2)C1=O | 
40% | 8.56 µM | COc1cccc(C2=CC(=O)N(C)C2=O)c1 | 
